Columns and labels:
Hepatitis C virus = test: Antiviral activity against Hepatitic C virus genotype 1b clone ET infected in human Huh7 replicon cells after 72 hrs by luciferase reporter gene assay; type: functional, organism-based, Hepacivirus hominis; conditions: Huh-7, 72 h
[1] = Ratio of drug uptake in Sprague-Dawley rat liver to plasma at 10 mg/kg, po measured after 7 hrs; type: ADME, organism-based; design: dose 10 mg/kg, route oral
How it was run: (§1)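 Male Sprague–Dawley rats (n = 3) received a single oral dose of 10 mg/kg in PEG400/2% vitamin E-TPGS. Liver concentration was measured 7 h post-dosing, and the liver/plasma concentration ratio was taken at that same 7 h time point.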

[2] = Drug uptake in Sprague-Dawley rat liver at 10 mg/kg, po measured after 7 hrs; type: ADME, organism-based; design: dose 10 mg/kg, route oral; conditions: read-out: Drug uptake; how it was run: as §1
[3] = Clearance in Sprague-Dawley rat at 2 mg/kg, iv and 10 mg/kg, po; type: ADME, organism-based; conditions: in vivo
How it was run: (§2)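 Male Sprague–Dawley rats (n = 3) given a single iv dose of 2 mg/kg in PEG400/saline 70:30 and a single oral dose of 10 mg/kg in PEG400/2% vitamin E-TPGS. Plasma kinetics were followed to give plasma clearance, Cmax and oral bioavailability.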

[4] = Oral bioavailability in Sprague-Dawley rat at 10 mg/kg; type: ADME, organism-based; conditions: in vivo; how it was run: as §2
[5] = Selectivity index, ratio of CC50 for human Huh7 cells to EC50 for Hepatitic C virus genotype 1b clone ET; type: toxicity, cell-based, Huh-7; conditions: read-out: Ratio CC50/EC50
How it was run: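 Selectivity index computed in Huh-7 cells as CC50/EC50.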

[6] = Metabolic stability in rat liver microsomes assessed as compound metabolized at 5 uM after 15 mins; type: ADME, Microsome; conditions: read-out: Drug metabolism
How it was run: (§3)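 Rat or human liver microsomes incubated with compound at 5 µM for 15 min. Stability is given as % of compound metabolized.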

[7] = Metabolic stability in human liver microsomes assessed as compound metabolized at 5 uM after 15 mins; type: ADME, Microsome; conditions: read-out: Drug metabolism; how it was run: as §3
[8] = Cmax in Sprague-Dawley rat at 10 mg/kg, po; type: ADME, organism-based; design: dose 10 mg/kg, route oral; conditions: in vivo; how it was run: as §2
[9] = Inhibition of cytochrome P450; type: ADME
Canis familiaris = test: Volume of distribution at steady state in dog at 10 mg/kg, po; type: ADME, organism-based, Canis lupus familiaris; design: dose 10 mg/kg, route oral; conditions: in vivo
[10] = AUC (0 to infinity) in dog at 10 mg/kg, po; type: ADME, organism-based, Canis lupus familiaris; design: time infinity, dose 10 mg/kg, route oral; conditions: plasma
How it was run: (§4)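 Dogs given a single oral dose of 10 mg/kg. Peak plasma concentration and plasma AUC extrapolated to infinity were determined, reported in µM and µM h.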

[11] = Oral bioavailability in dog at 10 mg/kg; type: ADME, organism-based, Canis lupus familiaris; conditions: in vivo
Rattus norvegicus = species on record: Rattus norvegicus; test: Drug metabolism in Sprague-Dawley rat assessed as reactive acyl glucuronides formation; type: ADME, organism-based; conditions: in vivo
[12] = Cmax in dog at 10 mg/kg, po; type: ADME, organism-based, Canis lupus familiaris; design: dose 10 mg/kg, route oral; conditions: in vivo; how it was run: as §4
[13] = Plasma clearance in dog at 10 mg/kg, po; type: ADME, organism-based, Canis lupus familiaris; design: dose 10 mg/kg, route oral

Structure (SMILES) | EC50 (Hepatitis C virus) | Kp at 7 h [1] | concentration at 7 h [2] | clearance [3] | bioavailability [4] | selectivity ratio [5] | metabolised at 0.25 h, 5 µM [6] | metabolised at 0.25 h, 5 µM [7] | other results
CN1CCOCCN(C)S(=O)(=O)NC(=O)c2ccc3c(C4CCCCC4)c(n(C)c3c2)-c2ccccc2OCC1=O | 190 nM | 64 | 1720 ng/mL | 128 mL/min/kg | 21% |  |  |  | 
COc1ccc2c(c1)C=C1Cn3c-2c(C2CCCCC2)c2ccc(cc23)C(=O)NS(=O)(=O)N(C)CCCCCCN(C)C1=O | 160 nM |  |  |  |  | 150 | 46% | 99% | 
COc1ccc2c(c1)C=C1Cn3c-2c(C2CCCCC2)c2ccc(cc23)C(=O)NS(=O)(=O)N(C)CCCCN(C)C1=O | 82 nM | 23 | 5000 ng/mL | 40 mL/min/kg | 76% | > 330 | 26% | 56% | Cmax [8]: 800 ng/mL
COc1ccc2c(c1)C=C1Cn3c-2c(C2CCCCC2)c2ccc(cc23)C(=O)NS(=O)(=O)N(C)CCCN(C)C1=O | 680 nM |  |  |  |  | 72 | 28% | 18% | 
COc1ccc2c(c1)C=C1Cn3c-2c(C2CCCCC2)c2ccc(cc23)C(=O)NS(=O)(=O)NCCN(C)CCNC1=O | 470 nM |  |  |  |  | > 68 | 23% | 7% | 
COc1ccc2c(c1)C=C1Cn3c-2c(C2CCCCC2)c2ccc(cc23)C(=O)NS(=O)(=O)N(C)CCCCCNC1=O | 130 nM | 341 | 6320 ng/mL | 70 mL/min/kg | 6% | > 400 | 27% | 32% | Cmax [8]: 30 ng/mL
COc1ccc2c(c1)C=C1Cn3c-2c(C2CCCCC2)c2ccc(cc23)C(=O)NS(=O)(=O)N(C)CCN(C)CCNC1=O | 550 nM |  |  |  |  | > 58 |  |  | 
COc1ccc2c(c1)C=C1Cn3c-2c(C2CCCCC2)c2ccc(cc23)C(=O)NS(=O)(=O)N2CCN(CCNC1=O)CC2 | 860 nM |  |  |  |  | > 40 | 16% | 10% | 
CN1CCOCCN(C)S(=O)(=O)NC(=O)c2ccc3c(C4CCCCC4)c4n(c3c2)CC(=Cc2cc(Cl)ccc2-4)C1=O | 280 nM |  |  |  |  | 150 | 22% | 16% | 
CN1CCOCCN(C)S(=O)(=O)NC(=O)c2ccc3c(C4CCCCC4)c4n(c3c2)CC(=Cc2cc(F)ccc2-4)C1=O | 72 nM | 62 | 6560 ng/mL | 61.7 mL/min/kg | 52% | > 250 | 37% | 38% | Cmax [8]: 272 ng/mL
CN1CCCCN(C)S(=O)(=O)NC(=O)c2ccc3c(C4CCCCC4)c4n(c3c2)CC(=Cc2ccc(Cl)cc2-4)C1=O | 14500 nM |  |  |  |  | > 2 | 30% | 29% | 
COc1ccc2c(c1)C=C1Cn3c-2c(C2CCCCC2)c2ccc(cc23)C(=O)NS(=O)(=O)N(C)CCCCNC1=O | 912 nM |  |  |  |  | > 40 | 13% | 20% | 
COc1ccc2c(c1)C=C1Cn3c-2c(C2CCCCC2)c2ccc(cc23)C(=O)NS(=O)(=O)NCCCCN(C)C1=O | 550 nM |  |  |  |  | > 58 | 25% | 27% | 
COc1ccc2c(c1)C=C1Cn3c-2c(C2CCCCC2)c2ccc(cc23)C(=O)NS(=O)(=O)N(C)CCN2CCN(CC2)C1=O | 180 nM | 108 | 299 ng/mL | 157 mL/min/kg | 3% | > 170 | 17% | 26% | Cmax [8]: 6 ng/mL
COc1ccc2c(c1)C=C1Cn3c-2c(C2CCCCC2)c2ccc(cc23)C(=O)NS(=O)(=O)N(C(C)C)CCCCN(C)C1=O | 330 nM |  |  |  |  | > 100 | 12% | 80% | 
COc1ccc2c(c1)C1C[C@]13Cn1c-2c(C2CCCCC2)c2ccc(cc21)C(=O)NS(=O)(=O)N(C)CCOCCN(C)C3=O (stereo not given in full) | 40 nM | 38 | 3200 ng/mL | 86.7 mL/min/kg | 51% |  | 72% | 95% | 
COc1ccc2c(c1)C1C[C@@]13Cn1c-2c(C2CCCCC2)c2ccc(cc21)C(=O)NS(=O)(=O)N(C)CCOCCN(C)C3=O (stereo not given in full) | 800 nM |  |  |  |  |  |  |  | 
COc1ccc2c(c1)C[C@@H]1Cn3c-2c(C2CCCCC2)c2ccc(cc23)C(=O)NS(=O)(=O)N(C)CCOCCN(C)C1=O |  | 22 | 898 ng/mL | 53.3 mL/min/kg | 15% |  | 42% | 63% | 
CCN(CC)C1CCN(C(=O)Cn2c(-c3ccc(Cl)cc3)c(C3CCCCC3)c3ccc(C(=O)O)cc32)CC1 | 127 nM |  |  |  |  |  |  |  | 
COc1ccc2c(c1)C=C1Cn3c-2c(C2CCCCC2)c2ccc(cc23)C(=O)NS(=O)(=O)N(C)CCOCCN(C)C1=O [TMC-647055] | 82 nM | 46 | 7800 ng/mL | 53.3 mL/min/kg | > 66% | > 300 | 30% | 35% | inhibition (INH) [9]: Not Active; Vdss (Canis familiaris): 0.32 L/kg; AUC(0-inf) [10]: 25.8 µM·h; bioavailability [11]: 87%; Drug metabolism (Rattus norvegicus): Not Active; Cmax [12]: 10.2 µM; Cmax [8]: 440 ng/mL; CL/F [13]: 9 mL/min/kg

From ChEMBL document CHEMBL2040770, “Finger loop inhibitors of the HCV NS5b polymerase. Part II. Optimization of tetracyclic indole-based macrocycle leading to the discovery of TMC647055” (Bioorg Med Chem Lett, 2012)
